# Sampled rows, rich in hits. Any-hit rate of the full collection: about 2%.
# S100A4 inh HTS = blocks human S100A4 binding to myosin IIA peptide. hit rate 0.14% among 360,000. S100A4/TAMRA-MyoIIA peptide fluorescence polarization. P26447. AID 652163. inhibition, % at 10.7 µM;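 active means mean inhibition of at least 70% across replicates, with every replicate also reaching that level; inconclusive means mean inhibition reaches 70% but some replicates fall short; inactive means mean inhibition below 70%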
# Target sequence (P26447 whole entry, looked up): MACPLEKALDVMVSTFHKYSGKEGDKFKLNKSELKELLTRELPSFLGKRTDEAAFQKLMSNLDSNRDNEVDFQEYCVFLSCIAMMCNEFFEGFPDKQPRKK
#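 incubation = readout 5 min after mixing, signal stable up to 60 min | system = S100A4 monomer protein | buffer or medium = HEPES pH 7.2 with CaCl2, KCl, NaCl, DTT, Triton | benchmarks = neutral control DMSO, positive control TFP | also added = fluorescent myosin IIA peptide, 5 nM | compound dosing = one concentration per compound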
# CAL PDZ FP-1 = blocks peptide binding to human CAL PDZ domain; purified CAL PDZ, TMR-peptide fluorescence polarization, 1 h; inhibition, % at 20 µM; hit rate 0.02% among 330,000; AID 504414;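 active means highest replicate inhibition of at least 40%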;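 further: plate controls were DMSO neutral control wells for no effect and unlabeled competitor peptide control wells for full effect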
#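 Material: tagged CAL PDZ protein CerCALP, purified; buffer or medium: sodium phosphate/NaCl buffer pH 7.4 with TCEP, IgG, Thesit; also added: fluorescent TMR peptide probe; schedule: 1 h incubation at room temperature before polarization reading; technique: fluorescence polarization from S- and P-plane intensities, G-factor corrected; control set: unlabelled peptide and DMSO controls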
# dFosB act-1 = activators of mouse delta FosB homodimer; purified delta FosB, TAMRA-CDK5 oligo fluorescence polarization; percent of positive-control signal above neutral wells; AID 493131; hit rate 0.99% among 340,000; activation, % at 25 µM;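 active means mean activation above about 17%, with every replicate also reaching it, limit read from the data, passing the limit was not always enough; inconclusive means only one of the two conditions met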
# Target sequence (P13346 whole entry, looked up): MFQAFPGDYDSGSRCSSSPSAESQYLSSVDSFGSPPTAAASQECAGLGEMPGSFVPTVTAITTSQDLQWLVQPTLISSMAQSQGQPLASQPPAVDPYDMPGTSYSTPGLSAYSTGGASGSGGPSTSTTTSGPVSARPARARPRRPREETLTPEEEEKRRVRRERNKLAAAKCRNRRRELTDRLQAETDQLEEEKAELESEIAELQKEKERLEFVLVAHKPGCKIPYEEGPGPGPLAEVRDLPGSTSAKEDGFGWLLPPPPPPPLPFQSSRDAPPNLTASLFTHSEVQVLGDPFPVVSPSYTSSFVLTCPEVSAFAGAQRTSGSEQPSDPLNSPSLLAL
# CDK5 p35 inh = CDK5/p35 (human) kinase inhibition; Q00535+Q15078; Recombinant CDK5/p35, ADP-Glo luminescence, 60 min; inhibition, % at 10 µM; hit rate 0.01% among 330,000; AID 488839;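 active means highest replicate inhibition of at least 50% and at least 75% of replicates reaching 50%; inconclusive means only one of the two criteria met; inactive means both criteria failed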;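 further: plate controls were DMSO neutral control for no effect and GW8510 at 10 µM for full effect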
# Statin myotox sup = suppressors of simvastatin-induced myotoxicity in C2C12 myotubes; ATP luminescence, 48 h; scaled: DMSO 0, geranylgeraniol control 100; rescue of ATP level, % at 7.49 µM; hit rate 0.78% among 330,000; AID 602340;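 active means mean ATP rescue above about 67%, or every replicate alone reaching that limit, limit read from the data, passing the limit was not always enough; inconclusive means no clear call, values can overlap the other calls; inactive means mean under the limit and some replicate under it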;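 further: myotubes were challenged with 10 µM simvastatin during compound exposure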
# CAL PDZ FP-2 = CAL PDZ (human) peptide binding inhibition | purified CAL PDZ, TMR-peptide fluorescence polarization, 1 h | inhibition, % at 24.9 µM | hit rate 0.92% among 300,000 | AID 602252;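 active means mean inhibition of at least 30% with at least half of replicates also reaching 30%; inconclusive means no clear call, values can overlap the other calls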;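 further: 0% = DMSO neutral control and 100% = excess unlabeled competitor peptide PRC23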
# dFosB act-2 = activators of mouse delta FosB homodimer DNA binding | shares compounds with dFosB act-1 | purified delta FosB, TAMRA-CDK5 oligo fluorescence polarization; normalised: neutral wells 0, positive control 100 | activation, % at 24.9 µM | 2,400 tested, under 10 active;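 active means highest replicate activation at or above 34% and every replicate reaching that threshold; inconclusive means meets only one of the two criteria; inactive means meets neither criterion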;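 further: higher polarization means more probe DNA bound by delta FosB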
# Active calls of the source: *; ? = inconclusive; . = not tested or not shown.
SMILES,S100A4 inh HTS,CAL PDZ FP-1,dFosB act-1,CDK5 p35 inh,Statin myotox sup,CAL PDZ FP-2,dFosB act-2
Cc1c(CCC(=O)N2CCC[C@H]2C(=O)O)c(=O)oc2c(C)c3oc4c(c3cc12)CCCC4,-2,-7,6,2,8,-22,.
CCCCOc1ccc(C(=O)NCC(=O)NCc2ccncc2)cc1,0,0,0,0,6,-2,.
O=C1COc2ccc(C(=O)COC(=O)/C=C/c3cccc(F)c3)cc2N1,1,1,80*,0,.,4,4
COc1cccc(C(=O)C2CCCN(Cc3cn(C)nc3-c3ccccc3)C2)c1 (stereo not given),56,-3,-6,2,.,-3,.
CN(C)c1cccc(CNC(=O)c2csc([C@@H]3C[C@H](O)[C@@H](CO)O3)n2)c1,-3,.,.,.,34,.,.
COc1ccc(/C=N/NC(=O)c2ccco2)cc1COc1ccc(F)cc1,1,0,75*,1,-2,6,3
CCCC(=O)Nc1ccc2c(c1)OC[C@@H](C)N(CCC(F)(F)F)C[C@H](C)[C@H](OC)CN(C)C2=O,-1,.,.,.,11,.,.
CCC(C)n1c(=O)c(C(=O)Nc2ccccc2S(N)(=O)=O)c(O)c2ccccc21 (stereo not given),.,1,74*,1,-1,-2,2
Cn1c2ccccc2c2cc(C(=O)OCC(=O)N3CC(=O)Nc4ccccc43)sc21,.,0,39*,0,-12,-1,3
COc1ccc(CNC(=O)Cn2ncn3c(cc4ccccc43)c2=O)cc1,3,0,73*,0,16,-2,1
Nc1c(C(=O)Nc2ccccc2Cl)nnn1-c1ccc2c(c1)OCCO2,-1,1,43*,2,-24,-3,4
COC(=O)c1cc(S(=O)(=O)Nc2ccsc2C(=O)OC)oc1C,-8,-4,-6,0,6,33*,.
CC(SCC(=O)Nc1ccccc1)c1nc2ccccc2c(=O)[nH]1 (stereo not given),2,0,-6,-1,.,18,.
CN(C(=O)COC(=O)COc1ccc2ccccc2c1)c1c(N)n(Cc2ccccc2)c(=O)[nH]c1=O,11,-1,-2,-1,35,.,.
CCC(C)NC(=O)Cn1c(=O)n(CCCC(=O)NCc2ccccc2Cl)c(=O)c2ccccc21 (stereo not given),.,0,20*,-4,134*,-2,-1
CCn1cc(C(=O)O)c(=O)c2cc(F)c(N3CCN(S(=O)(=O)c4ccc5c(c4)OCCO5)CC3)cc21,-3,-1,-2,-3,.,0,.
c1ccc(Oc2nc(-c3cccnc3)nc3ccccc23)cc1,-1,-3,-20,0,.,.,.
COc1cc(S(=O)(=O)NCCN2CCOCC2)c(OC)cc1Cl,.,0,-5,2,-10,.,.
C/C(=N\NC(=O)c1nnn(-c2nonc2N)c1CSc1ccc(C)cc1)c1ccco1,-9,-3,18*,2,-9,0,4
COc1ccc(/C=N\NC(=O)c2ccccc2F)cc1COc1ccc(F)cc1F,2,-3,-18,0,-73,-5,.
Cc1ccc(/C=N/NC(=O)c2nnn(-c3nonc3N)c2CNc2ccccc2)cc1,0,-3,9,-2,-1,-3,.
Cc1ccc(C(=O)NCC(=O)Nc2ccc(C)c(S(=O)(=O)Nc3ccc(Cl)cc3)c2)s1,0,0,36*,-11,.,-7,0
COc1ccc(-n2nc(C(=O)NCC(=O)N3CCC(C)CC3)c3ccccc3c2=O)cc1,-7,-2,-17,-2,4,47*,.
CCCn1cnc2c(SCc3ccccc3)nc(N)nc21,5,0,-4,1,12,-1,.

# Assay outcomes as filed in PubChem BioAssay.
